Only some compounds are listed: those with a hit (about 3.5% of all), similar ones and a draw of the others.
MrgX1 agonist = agonists of human MrgX1 receptor, primary screen, HEK293 cells, Fluo-4 calcium flux; Fluo-4 calcium fluorescence, agonist mode; active compounds read high; B-score at 10 µM; 310,000 tested, 0.44% active;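 active = calcium response B-score plate-corrected fluorescence ratio at least 3 library SD, with starting fluorescence B-score inside 5 SD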
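Material: MrgX1-expressing HEK293 cells / Dosing: compound as first of three additions / Incubation: overnight seeding, then 1 h dark dye loading / Signal: Fluo-4 NW calcium fluorescence / Evaluation: B-scored fluorescence response ratio / Benchmarks: positive and negative control wells on each plate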
RGS4 block = RGS4 inhibitors, primary screen, cell-based, HEK293 M3R inducible RGS4, calcium flux; Regulator of G-protein signaling 4 (Homo sapiens), P49798; Fluo-4 calcium flux; active compounds read high; triggered by carbachol at its EC20; AID 463165, 2010; 310,000 tested, 0.45% active; B-score at 10 µM;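 active = B-score, a plate-corrected calcium signal, over three deviations above library mean, with baseline fluorescence within five deviations of library mean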;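 also: RGS4 expression induced by doxycycline in cells with stable M3 receptor; B-score is computed from the integrated fluorescence ratio over baseline after carbachol; higher B-score means a larger calcium signal and so more RGS4 inhibition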
Target sequence (P49798 whole entry, looked up): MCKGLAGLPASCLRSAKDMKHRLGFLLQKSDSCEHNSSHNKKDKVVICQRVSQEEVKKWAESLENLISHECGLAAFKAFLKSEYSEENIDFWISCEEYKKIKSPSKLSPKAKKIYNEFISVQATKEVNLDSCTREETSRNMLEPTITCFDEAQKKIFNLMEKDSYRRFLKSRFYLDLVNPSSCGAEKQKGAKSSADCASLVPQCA
MrgX1 antag = antagonists of human MrgX1 receptor, primary screen, HEK293 cells, Fluo-4 calcium flux; B-score at 10 µM; 310,000 tested, 1.3% active; Mas-related G-protein coupled receptor member X1 (Homo sapiens), Q96LB2; BAM8-22 antagonism; active compounds read low; AID 588676, 2011;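 active = calcium-response B-score plate-corrected more than 3 library SD below zero, starting fluorescence within 5 deviations, no agonist response on first addition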;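 also: peak minus trough fluorescence over baseline after final BAM8-22 challenge near maximal dose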
RGS4 act = RGS4 potentiators or activators, primary screen, cell-based, HEK293 M3R inducible RGS4, calcium flux. 310,000 tested, 0.92% active. carbachol calcium flux Fluo4; active compounds read low. AID 463111, 2010. B-score at 10 µM;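 active = B-score of the integrated calcium signal more than 4 SD below the library mean, with starting fluorescence not abnormally high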;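 also: negative B-score means reduced calcium response which marks RGS4 activation or potentiation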
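Detection: kinetic calcium fluorescence imaging with Fluo4-AM dye, 2 µM / Material: HEK293 cells with stable M3R and inducible RGS4 / Schedule: recording 10 s baseline at 1 Hz, 100 s post-agonist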
MrgX1 PAM = positive allosteric modulators of MrgX1, primary screen, HEK293 cells, Fluo-4 calcium flux | Mas-related G-protein coupled receptor member X1 (Homo sapiens), Q96LB2 | FDSS; active compounds read high | B-score at 10 µM | 310,000 tested, 0.63% active | AID 588675, 2011;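 active = plate-corrected calcium response at least 3 library SD above typical, normal starting fluorescence, not activating the receptor alone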;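 also: compound read alongside a low EC10 to EC30 dose of BAM8-22 agonist; peak minus trough fluorescence over baseline measured at the second addition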
MrgX1 antag conf = MrgX1 receptor antagonists, duplicate retest, confirmation, HEK293 cells, Fluo-4 calcium flux | shares compounds with MrgX1 antag | BAM8-22 calcium flux; active compounds read low | remaining BAM8-22 calcium response % of control (active compounds read low), % at 10 µM | 2,300 tested, 19% active | AID 602420, 2012;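 active = remaining agonist calcium response no higher than 100% minus 3 SD of agonist-only control wells, with starting fluorescence near control levels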;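 also: agonist BAM8-22 given at a near maximal EC90 to ECmax level; peak minus minimum fluorescence divided by baseline after agonist addition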
HEK293 Ca flux = nonspecific calcium signal in parental HEK293, confirmation, counter-screen for MrgX1 antagonist project, parental HEK293 cells, Fluo-4 calcium flux; 4,000 tested, 2% active; shares compounds with MrgX1 antag; Fluo-4 calcium fluorescence, FDSS; fluorescence ratio F(max-min)/F0 at 10 µM;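 active = duplicate-averaged calcium fluorescence ratio at least three times the standard deviation of buffer wells, a nonspecific response in parental cells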
HEK293 Ca counter = calcium response in parental HEK293 cells, primary screen, counter-screen for MrgX1 allosteric activator project, cell-based, Fluo-4 calcium flux, duplicate; fluorescence ratio F(max-min)/F0 at 10 µM; shares compounds with MrgX1 antag; 4,000 tested, 0.4% active; Fluo-4 fluorescence ratio; active compounds read high;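 active = calcium fluorescence ratio, averaged over duplicates, at least 3 SD of the buffer-well ratio, meaning a nonspecific response in receptor-free cells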;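 also: untransfected parental HEK293 lacking MrgX1 used as counterscreen for MrgX1 allosteric activators; fluorescence change taken during the second addition on a kinetic imager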
HEK293 Ca cntr2 = calcium response in parental HEK293 cells, primary screen, counter-screen for MrgX1 agonist project, cell-based, Fluo-4 calcium flux, duplicate, agonist mode; shares compounds with MrgX1 antag; 4,000 tested, 8.7% active; fluorescence ratio F(max-min)/F0 at 10 µM; Fluo-4 calcium fluorescence (FDSS); active compounds read high;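 active = calcium fluorescence ratio at least three times the spread of buffer wells, meaning a non-specific response in parental cells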
* marks the source's active call; other numbers are inactive results; i = inactive; / = not tested or not shown.

SMILES | MrgX1 agonist | RGS4 block | MrgX1 antag | RGS4 act | MrgX1 PAM | MrgX1 antag conf | HEK293 Ca flux | HEK293 Ca counter | HEK293 Ca cntr2
Cc1ccc2oc(-c3cccc(N)c3)nc2c1 | i | i | -6.2* | i | i | i | i | i | i
Cc1c(C(=O)N(Cc2cccc(Br)c2)C2CCS(=O)(=O)C2)oc2ccc(F)cc12 (stereo unspecified) | i | i | i | i | i | / | / | / | /
O=C(c1ccccc1)c1ccc(Oc2ccc(C(=O)O)c(C(=O)O)c2)cc1 | i | i | i | i | i | / | / | / | /
CCN1CCN(/C=N/c2nc3c(s2)CCCC3)CC1 | i | i | -4.5* | i | i | i | i | i | i
COC(=O)c1sc(-c2ccc(C(C)(C)C)cc2)cc1NC(=O)COCC(=O)O | i | i | -4.7* | i | i | 68%* | i | i | 60*
COc1ccc2c(C=O)cn(C)c2c1 | i | i | i | i | i | / | / | / | /
CCn1c(SCC(=O)Nc2ccc(C(C)=O)cc2)nc2nc3c(cc2c1=O)CCCC3 | i | i | -5.8* | i | i | i | i | i | i
CC(=Nc1ccccc1O)c1sc2ccccc2c1O | i | i | i | i | i | / | / | / | /
COc1cc2c(cc1OC)CN(C(=O)c1ccc(OC)c(S(=O)(=O)N3CCOCC3)c1)CC2 | i | i | -5.1* | i | i | i | i | i | i
O=c1[nH]c(C(F)(F)F)nc2c1nnn2Cc1ccccc1F | i | i | -5.2* | i | i | i | i | i | i
Cc1cc2c(cc1S(=O)(=O)N1CCCC1)n(C)c(=O)c(=O)n2C | i | i | i | i | i | / | / | / | /
O=C(NCc1ccccc1)c1c[nH]c2cc3c(cc2c1=O)OCCO3 | i | i | -5.5* | i | i | i | i | i | i
Cc1nc2nc(SCC(=O)NCCCN3CCCC(C)C3)nn2c(C)c1Cc1ccccc1Cl (stereo unspecified) | i | i | i | i | i | / | / | / | /
Cc1ccccc1NC(=O)CCN1CCCCCC1 | i | i | -6.1* | i | i | i | i | i | i
Cc1nc(SCC(=O)O)c2oc3ccccc3c2n1 | i | i | i | i | i | / | / | / | /
Cc1ccc(S(=O)(=O)NCC(c2ccco2)N2CCc3ccccc32)cc1 (stereo unspecified) | i | i | -5.6* | i | i | i | i | i | i
Nc1ccc(OCc2ccccc2)cc1 | i | i | i | i | i | / | / | / | /
NC(=O)CCC(C(=O)O)N1C(=O)c2ccc(O)cc2C1=O (stereo unspecified) | i | i | i | i | i | / | / | / | /

Screening data deposited in PubChem by Johns Hopkins Ion Channel Center.
